The record followed here is ChEMBL document CHEMBL1126613, “Centrally acting serotonergic agents. Synthesis and structure-activity relationships of C-1- or C-3-substituted derivatives of 8-hydroxy-2-(di-n-propylamino)tetralin” (J Med Chem, 1993).

For test [1], the system named is Mus musculus. Description: Behavioral time in mouse face to face assay at 3.0 umol/kg administered subcutaneously. Type of test: functional. An outline of the steps:
(§1)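 Male CF-1 mice (19-29 g), 8 pairs per dose, dosed sc, ip or orally in 0.25% methylcellulose or 0.1% citric acid. Pairs from the same home cage are held together for 30 min. Pairs from different cages are then placed in a small litter-floored cage, and face-to-face interaction is timed visually for 3 min. Comparison with the daily control by two-tailed Wilcoxon rank sum, p<0.05.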

For test [2], the system named is Mus musculus. The experiment in a line: Behavioral time in mouse isolation-induced aggression behavioral assay at 30 umol/kg administered intraperitoneally (*P<0.05). The format is functional. The method, boiled down:
(§2)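 Isolated male CF-1 resident mice, housed singly ≥1 month and weighing 28-30 g at testing, were dosed ip or orally in 0.25% methylcellulose or 0.1% citric acid. Dosing was blind, 6 per group (n=12 vehicle). After 30 min an untreated group-housed intruder was introduced. Latency to fighting was recorded, capped at 600 s. Residents rested ≥3 days before reuse. Wilcoxon rank sum.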

Test [3] has as its system Felis catus. Description: Maximum decrease on arterial blood pressure at 1 mg/kg. Type of test: functional. An outline of the steps: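 Adult cats (2.5-4.0 kg) anesthetized with ketamine 11 mg/kg im, then chloralose 80 mg/kg iv. Femoral artery cannulated for blood pressure, femoral vein for drug. Ventilated, paralyzed with gallamine 4 mg/kg iv, rectal temperature held at 37-38 °C. Cumulative iv doses given at 20-min intervals. Maximum decrease reported following a 1 mg/kg iv dose.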

The test system of test [4] is Mus musculus. The experiment in a line: Behavioral time in mouse isolation-induced aggression assay at 0.9 umol/kg administered intraperitoneally. Type of test: functional. An outline of the steps: as §2
Test [5] concerns Rattus norvegicus. Description: Effect on the synthesis rate of dopamine (DOPA) accumulation at the dose of 0.3 umol/kg in the rat ventral limbic brain region. Type of test: functional, Limbic system. The method, boiled down: (§3)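 Male Sprague-Dawley rats were given test drug or vehicle sc at time zero, then NSD 1015 (100 mg/kg ip) 15 min later. DOPA and 5-HTP were measured electrochemically by peak integration. Results are expressed as percent change from NSD 1015 plus saline controls. Groups of 6 vs control 6, unpaired t test.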

Test [6] relates to Mus musculus. Description: Behavioral time in mouse face to face assay at 30 umol/kg administered subcutaneously. The format is functional. The method, boiled down:
as §1

Test [7] deals with Mus musculus. Description: Tested in vivo for the effective dose administered orally in mouse hypothermia assay. The format is functional. The conditions noted are these: po. The method, boiled down:
(§4)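 Charles River CF-1 mice (18-22 g, 4 per dose), housed individually 20 min before testing. Rectal temperature taken before dosing and 20 min after (sc 0.1 mL; oral 0.2 mL by gavage needle). A drop of ≥2 °F counted as positive. Doses started at 30 mg/kg and fell by half-log until 0/4 responded.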

Test [8] deals with Mus musculus. The experiment in a line: Tested in vivo for the maximum temperature decrease in mouse hypothermia assay. Type of test: functional. An outline of the steps: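 CF-1 mice (18-22 g, 4 per dose), dosed sc or orally. Rectal temperature measured before dosing and 20 min after. The mean maximum temperature drop (°F) at 20 min after any dose is recorded as an efficacy index.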

Test [9] is filed under the species Felis catus. Description: Dose at which the SND has been reduced to 50% of the pretreatment value. Type of test: functional. An outline of the steps: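 Adult cats (2.5-4.0 kg), ketamine 11 mg/kg im then chloralose 80 mg/kg iv, ventilated, gallamine-paralyzed, rectal temperature 37-38 °C. Sympathetic nerve discharge quantified by cumulative integration. Cumulative iv doses were given at 20-min intervals. Value is the dose reducing discharge to 50% of pretreatment.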

In test [10] the test system is Felis catus. Description: Dose on arterial blood pressure (BP) in anesthetized cat. Type of test: functional.
Test [11] deals with Rattus norvegicus. The experiment in a line: Effect on the synthesis rate of dopamine (DOPA) accumulation at the dose of 3.0 umol/kg in the rat ventral limbic brain region. Type of test: functional, Limbic system. The method, boiled down: as §3
The species named for test [12] is Felis catus. The experiment in a line: Maximum decrease observed. Also noted: unit not given here. The format is functional.
Test [13] concerns Mus musculus. Description: Behavioral time in mouse face to face assay at 30 umol/kg administered subcutaneously (*P<0.05). The format is functional. An outline of the steps:
as §1

Test [14] has as its system Mus musculus. The experiment in a line: Behavioral time in mouse isolation-induced aggression assay at 3.0 umol/kg administered intraperitoneally (*P<0.05). Type of test: functional. An outline of the steps: as §2
Test [15] concerns Mus musculus. Description: Behavioral time in mouse isolation-induced aggression behavioral assay at 9.1 umol/kg administered intraperitoneally (*P<0.05). The format is functional. An outline of the steps: as §2
Test [16] has as its system Mus musculus. The experiment in a line: Behavioral time in mouse isolation-induced aggression assay at 0 umol/kg administered intraperitoneally. The format is functional. The method, boiled down: as §2
The subject of test [17] is Mus musculus. The experiment in a line: Behavioral time in mouse face to face assay at dose of 0 umol/kg administered. Type of test: functional. The method, boiled down: as §1
In test [18] the test system is Mus musculus. The experiment in a line: Behavioral time in mouse isolation-induced aggression assay 0 umol/kg administered intraperitoneally. Type of test: functional. The method, boiled down:
as §2

The test system of test [19] is Rattus norvegicus. The experiment in a line: Effect on the synthesis rate of 5 HTP accumulation at the dose 0.3 umol/kg in the rat ventral limbic brain region. The format is functional, Limbic system. The method, boiled down: as §3
In test [20] the test system is Mus musculus. The experiment in a line: In vivo effective dose administered subcutaneously in mouse hypothermia assay. Type of test: functional. The conditions noted are these: sc. The method, boiled down: as §4
The test system of test [21] is Rattus norvegicus. Description: Effect on the synthesis rate of 5 HTP accumulation at the dose of 3.0 umol/kg in the rat ventral limbic brain region (*P<0.05). The format is functional, Limbic system. The method, boiled down: as §3
Test [22] relates to Mus musculus. Description: Behavioral time in mouse isolation-induced aggression assay 0.3 umol/kg administered intraperitoneally. Type of test: functional. The method, boiled down: as §2
Test [23] deals with Mus musculus. Description: Behavioral time in mouse face to face assay at 33 umol/kg administered perorally (*P<0.05). Type of test: functional. The method, boiled down: (§5)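 Male CF-1 mice (Charles River, 19-29 g), 8 pairs per dose, dosed sc, ip or orally in 0.25% methylcellulose or 0.1% citric acid; 30 min absorption housed with familiar partner. Pairs from different home cages placed in small litter-floored cage; face-to-face interaction duration scored visually for 3 min. Wilcoxon rank sum (two-tailed) vs daily control, p < 0.05.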

Test [24] has as its system Mus musculus. The experiment in a line: Behavioral time in mouse isolation-induced aggression assay at 10 umol/kg administered perorally (*P<0.05). The format is functional. An outline of the steps:
(§6)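 Male CF-1 mice. Residents were isolated singly for at least 1 month; group-housed intruders were kept 4-6/cage. Mice weighed 28-30 g at first test. Residents got drug ip or orally in 0.25% methylcellulose or 0.1% citric acid 30 min before an untreated intruder was introduced. Latency to fighting was recorded, capped at 600 s. Dosing was blind, 6/group (vehicle n = 12), Wilcoxon rank sum.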

In test [25] the test system is Mus musculus. Description: Behavioral time in mouse isolation-induced aggression assay at 33 umol/kg administered perorally (*P<0.05). Type of test: functional. The method, boiled down: as §6
The test system of test [26] is Mus musculus. Description: Behavioral time in mouse face to face assay at 0.3 umol/kg administered perorally (*P<0.05). The format is functional. An outline of the steps: as §5
Test [27] concerns Mus musculus. Description: Behavioral time in mouse face to face assay at 3.3 umol/kg administered perorally (*P<0.05). Type of test: functional. An outline of the steps: as §5
The test system of test [28] is Mus musculus. Description: Behavioral time in mouse face to face assay at 0.03 umol/kg administered perorally. The format is functional. The method, boiled down: as §5
The test system of test [29] is Mus musculus. Description: Behavioral time in mouse isolation-induced aggression assay at 10 umol/kg administered intraperitoneally (*P<0.05). Type of test: functional. An outline of the steps: as §6
The test system of test [30] is Mus musculus. The experiment in a line: Behavioral time in mouse face to face assay at 0 umol/kg administered perorally. Type of test: functional. The method, boiled down:
as §5

In test [31] the test system is Mus musculus. Description: Behavioral time in mouse isolation-induced aggression assay at 0 umol/kg administered perorally (*P<0.05). Type of test: functional. An outline of the steps: as §6
Test [32] has as its system Rattus norvegicus. The experiment in a line: Effect on the synthesis rate of dopamine (DOPA) accumulation at the dose of 10 umol/kg in the rat ventral limbic brain region. Type of test: functional, Limbic system. The method, boiled down:
(§7)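 Male Sprague-Dawley rats dosed sc with drug or vehicle at time zero. NSD 1015 (100 mg/kg ip) given 15 min later to block aromatic decarboxylase. Brain DOPA and 5-HTP measured by electrochemical detection with peak integration. Expressed as percent change from NSD 1015 plus saline controls. Control and test groups N = 6 each, compared by unpaired t test.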

In test [33] the test system is Rattus norvegicus. The experiment in a line: Effect on the synthesis rate of 5 HTP accumulation at the dose of 10 umol/kg in the rat ventral limbic brain region. The format is functional, Limbic system. The method, boiled down:
as §7

Test [34] relates to Mus musculus. The experiment in a line: Behavioral time in mouse face to face assay at 0 umol/kg administered. The format is functional. An outline of the steps:
as §5

The subject of test [35] is Mus musculus. The experiment in a line: Behavioral time in mouse isolation-induced aggression assay 32 umol/kg administered peritoneally. The format is functional. To be noted: in the assay text read “administered orally” for “administered peritoneally”. An outline of the steps:
as §6

Test [36] has as its system Mus musculus. The experiment in a line: Behavioral time in mouse face to face assay at 0.3 umol/kg administered. The format is functional. An outline of the steps: as §5
The test system of test [37] is Mus musculus. The experiment in a line: Behavioral time in mouse face to face assay at 3.2 umol/kg administered. The format is functional. An outline of the steps: as §5
The test system of test [38] is Mus musculus. The experiment in a line: Behavioral time in mouse isolation-induced aggression assay 0 umol/kg administered peritoneally. The format is functional. The conditions noted are these: in the assay text read “administered orally” for “administered peritoneally”. An outline of the steps:
as §6

Test [39] has as its system Mus musculus. The experiment in a line: Behavioral time in mouse face to face assay at 32 umol/kg administered. The format is functional. An outline of the steps:
as §5

“And” between values parts separate entries of the source, which are not always exact repeats. Equal values may be shown once.

By ED50 is commonly meant the midpoint of the dose-response relation. Turning to `CCCN(CCC)C1CCc2cccc(O)c2C1` (stereo not drawn) [8-OH-DPAT], the Time worked out at 1.6 s in test [1]; 351 s in test [2]; 20 s in [4]; 5 s in test [6]; 4.4 s in test [13]; 310 s in test [14]. For the same compound, the Time is on record as 437 s in [15]; 177 s in test [16]; 1.1 s in [17]; 6 s in [18]; 11 s in test [22]. The results for the Max decrease in [3] and in [12] were 57 and 2, respectively. Also, the Change in test [5] is recorded as 16%; in test [11], 3.2%; in [19], -37%; in test [21], -48%. Moreover, the ED50 in [7] turned out to be 9.7 µmol/kg; in [9] it was 0.03 µmol/kg; in [20], 1 µmol/kg. Moreover, in test [8], the TMP.decrease is 7.2 degrees F and 7.5 degrees F. Besides, the “BP (ED50)” value in test [10] turned out to be 66%.
Regarding `CCCN(C)[C@@H]1CCc2cccc(OC)c2[C@@H]1CO`, the Time in test [23] was 2.1 s; in test [24] it was 125 s; in [25] it was 269 s; in test [26], 2 s; in test [27], 1.7 s; in test [28], 1.7 s. For the same compound, the Time in test [29] is reported as 329 s; in [16] it was 6 s; in [30], 1.1 s; in test [31], 43 s. Moreover, the ED50 in [7] stood at 32 µmol/kg; in [20], 5.7 µmol/kg. The TMP.decrease in test [8] was 9.1 degrees F and 5 degrees F.
In the case of `C=CC[C@@H]1c2cccc(OC)c2CC[C@H]1NCCC` (relative stereo), the Change was -15% in test [32] and 2.7% in test [33].
Turning to `C=CCN[C@@H]1CCc2cccc(OC)c2[C@@H]1C(=O)OC`, the Time is reported as 0.7 s in [34]; 120 s in [35]; 1 s in test [36]; 1.1 s in test [37]; 56 s in test [38]; 0.8 s in test [39].
